Test results taken from ChEMBL document CHEMBL1149827, “Dichapetalin-type triterpenoids and lignans from the aerial parts of Phyllanthus acutissima” (J Nat Prod, 2008).
Converted amounts (≈) assume the structure as drawn.

What was measured:
P388 = experiment: Cytotoxicity against mouse P388 cells after 72 hrs by sulforhodamine B assay; assay type: functional; details: P388, 72 h, read-out: ED50 (the source's name)
Method in brief: (§1)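 SRB assay. Samples from […] DMSO stock, final DMSO 0.5%, triplicate, 72 h at 37 °C, 5% CO2. Media: P-388 Fisher's + 5% BCS; KB DMEM + 10% BCS; Col-2, ASK MEM + 10% FBS; MCF-7, Lu-1 MEM + 5% BCS. TCA-fixed, 0.4% SRB stain, dye solubilized in 10 mM trizma base, A515 read. ED50 reported.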

[1] = target: Human immunodeficiency virus type 1 reverse transcriptase (Human immunodeficiency virus 1) (UniProt Q72547); experiment: Inhibition of HIV1 reverse transcriptase at 200 ug/ml
Method in brief: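 Tannin-free samples at final 200 µg/mL in 10% DMSO added to the reaction mix before HIV-1 RT. Control with 10% DMSO only; nevirapine (2 µg/mL) positive control. Duplicate wells averaged, % RT inhibition calculated.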

Lu1 = experiment: Cytotoxicity against human Lu1 cells after 72 hrs by sulforhodamine B assay; assay type: functional; details: Lu1, 72 h, read-out: ED50 (the source's name); method in brief: as §1
[2] = test system: Human immunodeficiency virus 1; experiment: Antiviral activity against deltaTat/Rev deffective HIV1 in 1A2 cells assessed as reduction of syncytium formation; assay type: functional, organism-based; details: Human immunodeficiency virus 1, 1A2
Method in brief: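 1A2 cells seeded, then compound added as 2-fold serial dilutions in triplicate. After 1 h preincubation, ∆Tat/RevMC99 virus added. Virus, cell and cytotoxicity control wells; AZT positive control. EC50 is the concentration reducing syncytium formation by 50%.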

[3] = test system: Human immunodeficiency virus 1; experiment: Selectivity index, ratio of IC50 for deltaTat/Rev deffective HIV1 in 1A2 cells to EC50 for deltaTat/Rev deffective HIV1 in 1A2 cells; assay type: functional
Method in brief: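 Ratio of the XTT IC50 in uninfected 1A2 cells to the syncytium-reduction EC50 against ∆Tat/RevMC99 virus in 1A2 cells.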

KB = experiment: Cytotoxicity against human KB cells after 72 hrs by sulforhodamine B assay; assay type: functional; details: read-out: ED50 (the source's name); method in brief: as §1
Col2 = experiment: Cytotoxicity against human Col2 cells after 72 hrs by sulforhodamine B assay; assay type: functional; details: Col2, 72 h, read-out: ED50 (the source's name); method in brief: as §1
MCF7 = experiment: Cytotoxicity against human MCF7 cells after 72 hrs by sulforhodamine B assay; assay type: functional; details: MCF7, 72 h, read-out: ED50 (the source's name); method in brief: as §1
[4] = test system: Human immunodeficiency virus 1; experiment: Antiviral activity against deltaTat/Rev deffective HIV1 in 1A2 cells assessed as inhibition of metabolic activity in uninfected cells; assay type: functional; details: Human immunodeficiency virus 1, 1A2
Method in brief: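 Uninfected 1A2 cells (same batch), run in parallel with the syncytium assay, with medium in place of virus. Serial dilutions in duplicate wells, 3 days. XTT–phenazine methosulfate added; formazan read at A450 with A650 reference. IC50 is the dose inhibiting 50% of metabolic activity.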

[5] = Cytotoxicity against rat ASK cells after 72 hrs by sulforhodamine B assay; assay type: functional; details: read-out: ED50 (the source's name); method in brief: as §1
L1210 = experiment: Cytotoxicity against mouse L1210 cells; assay type: functional

Row | inhibition [1] [%] | EC50 [2] [µg/mL] | Structure (SMILES) | EC50 (P388) [µg/mL] | EC50 (Lu1) [µg/mL] | Ratio IC50/EC50 [3] | EC50 (KB) [µg/mL] | EC50 (Col2) [µg/mL] | EC50 (MCF7) [µg/mL] | IC50 [4] [µg/mL] | EC50 [5] [µg/mL] | EC90 (L1210) [µg/mL]
1 | – | – | C/C(=C\[C@H]1C[C@@H]([C@@H]2CC[C@]34C[C@]23C=C[C@@H]2[C@@]3(C)CC=C5C[C@@H](c6ccccc6)OC[C@]5(C)[C@@H]3C[C@@H](O)[C@]24C)C(=O)O1)CO [DICHAPETALIN A] | – | – | – | – | – | – | – | – | < 0.0001
2 | – | – | COc1cc2c(=O)oc3c(OC)c(O)cc4c(=O)oc(c1OC)c2c34 | > 5 | > 5 | – | > 5 | > 5 | > 5 | – | > 5 | –
3 | -9.2 | > 125 | COc1c(O)cc2c(=O)oc3c(O)c(O[C@@H]4O[C@@H](C)[C@H](O)[C@@H](O)[C@H]4O)cc4c(=O)oc1c2c34 | > 5 | > 5 | – | > 5 | > 5 | > 5 | > 125 | > 5 | –
4 | 45.4 | 9.9 (≈ 27.8 µM) | COc1cc(/C=C2/C(=O)OC[C@H]2Cc2ccc(O)c(OC)c2)ccc1O [ACUTISSIMALIGNAN B] | > 5 | > 5 | 4.9 | > 5 | > 5 | > 5 | 48.2 (≈ 135 µM) | > 5 | –
5 | 65.9 | 72.9 (≈ 119 µM) | CO[C@@]1(C)CO[C@@]2(C=C([C@@H]3CC[C@]45C[C@]34CC[C@@H]3[C@@]4(C)CC=C6C[C@@H](c7ccccc7)OC[C@]6(C)[C@@H]4C[C@@H](O)[C@]35C)C(=O)O2)C1 | 0.4 (≈ 0.651 µM) | > 5 | >1.7 | > 5 | > 5 | > 5 | > 125 | > 5 | –
6 | 55.5 | 86.1 (≈ 131 µM) | CO[C@@]1(C)CO[C@@]2(C=C([C@@H]3CC[C@]45C[C@]34CC[C@@H]3[C@@]4(C)CC=C6C[C@@H](c7ccc8c(c7)OCO8)OC[C@]6(C)[C@@H]4C[C@@H](O)[C@]35C)C(=O)O2)C1 | 0.5 (≈ 0.759 µM) | > 5 | >1.5 | > 5 | > 5 | > 5 | > 125 | > 5 | –
7 | – | – | Cc1c2ccncc2c(C)c2c1[nH]c1ccccc12 [ELLIPTECINE] | 0.2 (≈ 0.812 µM) | 0.2 (≈ 0.812 µM) | – | 0.7 (≈ 2.84 µM) | 0.5 (≈ 2.03 µM) | 0.4 (≈ 1.62 µM) | – | 0.2 (≈ 0.812 µM) | –
8 | 39.7 | 34.6 (≈ 98.2 µM) | O=C1OC[C@@H](Cc2ccc3c(c2)OCO3)/C1=C\c1ccc2c(c1)OCO2 [ISOGADIAN] | > 5 | > 5 | >3.6 | > 5 | > 5 | > 5 | > 125 | > 5 | –
9 | -0.5 | < 3.9 | CO[C@@]1(C)CO[C@@]2(C1)OC(=O)[C@H]([C@@H]1CC[C@]34C[C@]13CC[C@@H]1[C@@]3(C)CC=C5C[C@@H](c6ccc7c(c6)OCO7)OC[C@]5(C)[C@@H]3C[C@@H](O)[C@]14C)[C@H]2O | 0.005 (≈ 0.00739 µM) | 3.1 (≈ 4.58 µM) | >8.1 | > 5 | 4.8 (≈ 7.09 µM) | 1.1 (≈ 1.63 µM) | 31.6 (≈ 46.7 µM) | > 5 | –
10 | 51 | 15.7 (≈ 24.9 µM) | COc1c(OC(C)=O)cc2c(=O)oc3c(O)c(O[C@@H]4O[C@@H](C)[C@H](OC(C)=O)[C@@H](OC(C)=O)[C@H]4OC(C)=O)cc4c(=O)oc1c2c34 | > 5 | > 5 | 1.6 | > 5 | > 5 | > 5 | 24.9 (≈ 39.5 µM) | > 5 | –

Row | Structure (SMILES) | inhibition [1] [%] | EC50 [2] [µg/mL] | EC50 (P388) [µg/mL] | EC50 (Lu1) [µg/mL] | Ratio IC50/EC50 [3] | EC50 (KB) [µg/mL] | EC50 (Col2) [µg/mL] | EC50 (MCF7) [µg/mL] | IC50 [4] [µg/mL] | EC50 [5] [µg/mL] | EC90 (L1210) [µg/mL]
11 | COc1cc2c(O[C@@H]3OC[C@H](O)[C@H](O)[C@H]3O)c3c(c(-c4ccc5c(c4)OCO5)c2cc1OC)C(=O)OC3 [ACUTISSIMALIGNAN A] | 10.7 | < 3.9 | 0.02 (≈ 0.039 µM) | 0.14 (≈ 0.273 µM) | >3.1 | 0.59 (≈ 1.15 µM) | 0.25 (≈ 0.488 µM) | 0.22 (≈ 0.429 µM) | 12.3 (≈ 24 µM) | 2.3 (≈ 4.49 µM) | –
12 | O=C1OCc2cc3cc4c(cc3c(-c3ccc5c(c3)OCO5)c21)OCO4 [TAIWANIN C] | 88.2 | > 125 | > 5 | > 5 | – | > 5 | > 5 | > 5 | > 125 | > 5 | –
